# Source: the RNAGym collection of RNA variant scans (doi:10.1126/science.aae0568)
# This sample holds only a part of the variants without activity.
# B1: tRNA (parent)
# chain: GUUCCGUUGGCGUAAUGGUAACGCGUCUCCCUCCUAAGGAGAAGACUGCGGGUUCGAGUCCCGUACGGAACG
# Variants of: B1
# Experiment: yeast fitness relative to wild type (ratio to wild type); higher = fitter; tRNA-Arg(CCU), competitive growth, 37 C, YPD
# Outline: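 Start and end populations of a pooled competition were compared by 100-nucleotide paired-end sequencing of gene amplicons. The Saccharomyces cerevisiae strains carried tRNA-Arg(CCU) gene variants at the native genomic locus, synthesised with a 3% per-site mutation rate at 69 sites, and competed in YPD at 37°C for 24 hours in six parallel replicates. Darwinian fitness relative to wild type was based on the change in genotype frequencies. Genotypes required ≥ 100 starting reads, and estimates < 0.5 were set to 0.5.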
row,Variant,yeast fitness
1,GUUCCGUUGGCGUAAUGGUAACGCGUCUCCCUCCUAAGGAGCAGAGUGCGGGUUCGAGUCCCGUACGGAACG [A42C C46G],0.753
2,GUUCCGUUGGCGUAAUGGUAACGCGUCUCCCUCCUAAGGAGCAGAAUGCGGGUUCGAGUCCCGUACGGAACG [A42C C46A],0.783
3,GUUCCGUUGGCGUAAUGGUAACGCGUCUCCCUCCUAAGGAGCAGACUGCGGGUUGGCGUCCUGUACGGAACG [A42C C55G A57C C62U],≤ 0.5
4,GUUCCGUUGGCGUAAUGGUAACGCGUCUCCCUCCUAAGGAGCAGACUGCGGGUUCGAGUUCCGUACGAAACG [A42C C60U G68A],≤ 0.5
5,GUUCCGUUGGCGUAAUGGUAACGCGUCUCCCUCCUAAGGAUAAGAAUGCGGGUUCGAGUCCCGUACGGAUCG [G41U C46A A70U],0.632
6,GUUCCGUUGGCGUAAUGGUAACGCGUCUCCCUCCUAAGGACAAGACUGCGGGUUAGAGUCCCGUACGGUACG [G41C C55A A69U],≤ 0.5
7,GUUCCGUUGGCGUAAUGGUAACGCGUCUCCCUCCUAAGGAGCAGACUGUGGGUUCGAGUCCCGUACGGAACG [A42C C49U],0.939
8,GUUCCGUUGGCGUAAUGGUAACGCGUCUCCCUCCUAAGGACAAGACUGCGGGUUCGAGUCCCGGACGGAACG [G41C U64G],0.735
9,GUUCCGUUGGCGUAAUGGUAACGCGUCUCCCUCCUAAGGACAAGACUGCGGGUUCGAGUUCCGGACAGAACG [G41C C60U U64G G67A],≤ 0.5
10,GUUCCGUUGGCGUAAUGGUAACGCGUCUCCCUCCUAAGGAGCAGACUGCGGGUUCGAGUCUCGUACGGAACG [A42C C61U],0.668
11,GUUCCGUUGGCGUAAUGGUAACGCGUCUCCCUCCUAAGGACAAGACUGCGGCUUCGAGUCCCGUACGGCACG [G41C G52C A69C],≤ 0.5
12,GUUCCGUUGGCGUAAUGGUAACGCGUCUCCCUCCUAAGGACAAGACUGCGGGUUCGAGUCCAGUACGGAACG [G41C C62A],0.713
13,GUUCCGUUGGCGUAAUGGUAACGCGUCUCCCUCCUAAGGAGCAGACUGCGAGUUCGAGUCCCGUACGGACCG [A42C G51A A70C],0.578
14,GUUCCGUUGGCGUAAUGGUAACGCGUCUCCCUCCUAAGGAGCAGACUCCGGGUUUGAGUCCCGUACGGAACG [A42C G48C C55U],0.557
15,GUUCCGUUGGCGUAAUGGUAACGCGUCUCCCUCCUAAGGAGCAGACUGCCGGUUCGAGUCCCGUACGGAACG [A42C G50C],0.548
16,GUUCCGUUGGCGUAAUGGUAACGCGUCUCCCUCCUAAGGAGCAGACUGCGGGUUCGAGUCCCGUAUGGAACG [A42C C66U],0.816
17,GUUCCGUUGGCGUAAUGGUAACGCGUCUCCCUCCUAAGGACAAGACUGCGGGUUCGAGUGCCGUACGGAACG [G41C C60G],0.695
18,GUUCCGUUGGCGUAAUGGUAACGCGUCUCCCUCCUAAGGACAAGACUCCGGGUUCGAGUCCCGUACGGCACG [G41C G48C A69C],0.606
19,GUUCCGUUGGCGUAAUGGUAACGCGUCUCCCUCCUAAGGACAAGACUGCGGGUUAGAGUCCCGUACGGAACG [G41C C55A],0.617

row,Variant,yeast fitness
1,GUUCCGUUGGCGUAAUGGUAACGCGUCUCCCUCCUAAGGACAAGACUGCGGGUUUGAGUCCCGUACGGAACG [G41C C55U],0.787
2,GUUCCGUUGGCGUAAUGGUAACGCGUCUCCCUCCUAAGGAGCAGCCUGCGGCUUCGAGUCCCGUACGGAACG [A42C A45C G52C],≤ 0.5
3,GUUCCGUUGGCGUAAUGGUAACGCGUCUCCCUCCUAAGGACAAGACUGCGCGUUCGAGUCCCGUACGGAACG [G41C G51C],0.52
4,GUUCCGUUGGCGUAAUGGUAACGCGUCUCCCUCCUAAGGAGCAGCCUACGGGUUCGAGUCCCGUACGGAACG [A42C A45C G48A],0.958
5,GUUCCGUUGGCGUAAUGGUAACGCGUCUCCCUCCUAAGGAGCAGACUGCAGGUUCGAGUCCCGAACGGAACG [A42C G50A U64A],≤ 0.5
6,GUUCCGUUGGCGUAAUGGUAACGCGUCUCCCUCCUAAGGACAACACUGCGGGUUAGAGUCCCGUACGGAACG [G41C G44C C55A],0.563
7,GUUCCGUUGGCGUAAUGGUAACGCGUCUCCCUCCUAAGGACAAGACUGAGGGUUCGAGUCCCGUACAGAACG [G41C C49A G67A],≤ 0.5
8,GUUCCGUUGGCGUAAUGGUAACGCGUCUCCCUCCUAAGGAGCAGACUGCGGGUUCGCGUCACGUACGGAACG [A42C A57C C61A],≤ 0.5
9,GUUCCGUUGGCGUAAUGGUAACGCGUCUCCCUCCUAAGGACAAGACUGCGGGUUCGAGUCCUGUACGGCACG [G41C C62U A69C],0.619
10,GUUCCGUUGGCGUAAUGGUAACGCGUCUCCCUCCUAAGGAGCAGACUGCGGGUUCGAGUCCCGUACGGGACG [A42C A69G],0.97
11,GUUCCGUUGGCGUAAUGGUAACGCGUCUCCCUCCUAAGGAGCAGACUGCGGGUUCGAGUCCCGUACGGUACG [A42C A69U],0.927
12,GUUCCGUUGGCGUAAUGGUAACGCGUCUCCCUCCUAAGGAGCAGACUGCGGGUUCGAGUCCUGUAUGGAACG [A42C C62U C66U],0.507
13,GUUCCGUUGGCGUAAUGGUAACGCGUCUCCCUCCUAAGGAUAAGUCUGUGGGUUCGAGUCGCGUACGGAACG [G41U A45U C49U C61G],≤ 0.5
14,GUUCCGUUGGCGUAAUGGUAACGCGUCUCCCUCCUAAGGAGCAGACUGCGGGUUCGAGUCCCGUACGGCUCG [A42C A69C A70U],0.721
15,GUUCCGUUGGCGUAAUGGUAACGCGUCUCCCUCCUAAGGACAAGACUGCGGGUUAGAGUCCCGUACGGAGCG [G41C C55A A70G],0.551
16,GUUCCGUUGGCGUAAUGGUAACGCGUCUCCCUCCUAAGGAGCAGGCUGCGAGUUCGAGUCCCGUACGGAACG [A42C A45G G51A],≤ 0.5
17,GUUCCGUUGGCGUAAUGGUAACGCGUCUCCCUCCUAAGGAGCAGACUGCGGGUUCGAGUCCCGUACGGAACG [A42C],0.967
18,GUUCCGUUGGCGUAAUGGUAACGCGUCUCCCUCCUAAGGAGCAGACUGCGGGUUCGAGUCCCGUGGGGAACG [A42C A65G C66G],≤ 0.5
